# In ChEMBL document CHEMBL1641573, “3-[(Imidazolidin-2-yl)imino]indazole ligands with selectivity for the α(2)-adrenoceptor compared to the imidazoline I(1) receptor” (Bioorg Med Chem, 2011):
# How the values were obtained:
# [1] = biological target: T1, Adrenergic receptor alpha-1 (Rattus norvegicus, UniProt P15823+P23944+P43140); test: Displacement of [3H]prazosin from alpha1 adrenergic receptor in Sprague-Dawley rat brain membrane after 45 mins by liquid scintillation counting; format: cell membranes
# T1 sequence (P15823 whole entry): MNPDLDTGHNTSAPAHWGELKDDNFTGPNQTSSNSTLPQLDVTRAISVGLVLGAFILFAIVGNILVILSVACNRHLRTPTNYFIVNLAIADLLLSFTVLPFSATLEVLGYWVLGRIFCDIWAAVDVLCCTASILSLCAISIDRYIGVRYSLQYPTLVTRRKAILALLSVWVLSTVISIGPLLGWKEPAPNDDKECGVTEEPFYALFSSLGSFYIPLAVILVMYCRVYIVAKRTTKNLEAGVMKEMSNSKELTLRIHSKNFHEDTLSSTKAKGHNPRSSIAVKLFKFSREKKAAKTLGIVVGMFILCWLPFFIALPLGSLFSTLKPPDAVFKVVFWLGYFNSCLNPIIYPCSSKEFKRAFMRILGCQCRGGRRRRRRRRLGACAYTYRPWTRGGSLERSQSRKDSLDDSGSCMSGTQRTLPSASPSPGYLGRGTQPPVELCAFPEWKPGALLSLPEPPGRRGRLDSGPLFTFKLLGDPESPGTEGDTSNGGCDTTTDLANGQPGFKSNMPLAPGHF
# T1 sequence (P23944 whole entry): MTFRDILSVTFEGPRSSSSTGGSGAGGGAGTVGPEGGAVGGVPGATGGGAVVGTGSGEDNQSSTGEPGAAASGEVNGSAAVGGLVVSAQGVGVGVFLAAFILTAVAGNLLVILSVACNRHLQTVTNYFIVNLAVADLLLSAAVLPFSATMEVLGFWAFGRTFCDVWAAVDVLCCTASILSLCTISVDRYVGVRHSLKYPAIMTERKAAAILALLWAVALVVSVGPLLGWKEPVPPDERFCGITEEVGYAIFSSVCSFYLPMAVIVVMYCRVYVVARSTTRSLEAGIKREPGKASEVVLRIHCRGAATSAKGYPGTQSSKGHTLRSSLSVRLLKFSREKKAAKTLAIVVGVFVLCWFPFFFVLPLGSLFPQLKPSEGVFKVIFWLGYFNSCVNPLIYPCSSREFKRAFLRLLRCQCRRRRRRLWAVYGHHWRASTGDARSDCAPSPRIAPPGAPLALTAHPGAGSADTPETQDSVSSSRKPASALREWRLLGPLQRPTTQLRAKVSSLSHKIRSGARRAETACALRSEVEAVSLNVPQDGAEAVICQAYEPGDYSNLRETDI
# T1 sequence (P43140 whole entry): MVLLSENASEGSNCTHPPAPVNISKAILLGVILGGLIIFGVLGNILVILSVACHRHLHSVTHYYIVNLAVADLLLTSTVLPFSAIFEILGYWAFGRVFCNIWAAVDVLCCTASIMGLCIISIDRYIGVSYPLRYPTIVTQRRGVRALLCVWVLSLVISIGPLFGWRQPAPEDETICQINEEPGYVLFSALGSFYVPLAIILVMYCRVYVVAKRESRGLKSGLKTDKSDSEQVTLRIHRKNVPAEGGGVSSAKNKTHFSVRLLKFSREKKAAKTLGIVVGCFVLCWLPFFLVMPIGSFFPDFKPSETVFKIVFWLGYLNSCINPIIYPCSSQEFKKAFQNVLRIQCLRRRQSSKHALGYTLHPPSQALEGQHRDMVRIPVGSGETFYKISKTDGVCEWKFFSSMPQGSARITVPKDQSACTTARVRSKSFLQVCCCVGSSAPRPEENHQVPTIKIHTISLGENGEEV
# Outline: (§1)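 Crude P2 brain membranes from male Sprague–Dawley rats (0.2–0.3 mg protein) incubated with 11 concentrations (0.01 nM–100 µM) and 1 nM of [3H]2BFI (I2), [3H]prazosin (α1) or [3H]RX821002 (α2), at room temperature in triplicate. Non-specific binding: BU224, phenylephrine or rauwolscine. Filtration, scintillation counting, Ki by Cheng–Prusoff from 3–4 experiments.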
# [2] = biological target: T2, Adrenergic receptor alpha-2 (Rattus norvegicus, UniProt P22086+P19328+P22909); test: Displacement of [3H]RX821002 from alpha2 adrenergic receptor in Sprague-Dawley rat brain membrane after 45 mins by liquid scintillation counting; format: cell membranes; outline: as §1
# T2 sequence (P22086 whole entry): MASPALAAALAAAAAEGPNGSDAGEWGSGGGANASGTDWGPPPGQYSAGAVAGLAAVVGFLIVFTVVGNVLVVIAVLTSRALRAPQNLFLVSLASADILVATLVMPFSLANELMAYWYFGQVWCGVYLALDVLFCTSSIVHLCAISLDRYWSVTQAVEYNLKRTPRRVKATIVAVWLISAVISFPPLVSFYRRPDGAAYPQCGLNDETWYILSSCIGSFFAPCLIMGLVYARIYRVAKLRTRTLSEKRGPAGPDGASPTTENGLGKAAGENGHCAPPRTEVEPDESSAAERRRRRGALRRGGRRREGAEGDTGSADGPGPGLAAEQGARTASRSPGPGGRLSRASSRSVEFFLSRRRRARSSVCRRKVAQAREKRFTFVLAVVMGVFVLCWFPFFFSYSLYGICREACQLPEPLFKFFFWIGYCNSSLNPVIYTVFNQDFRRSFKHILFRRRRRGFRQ
# T2 sequence (P19328 whole entry): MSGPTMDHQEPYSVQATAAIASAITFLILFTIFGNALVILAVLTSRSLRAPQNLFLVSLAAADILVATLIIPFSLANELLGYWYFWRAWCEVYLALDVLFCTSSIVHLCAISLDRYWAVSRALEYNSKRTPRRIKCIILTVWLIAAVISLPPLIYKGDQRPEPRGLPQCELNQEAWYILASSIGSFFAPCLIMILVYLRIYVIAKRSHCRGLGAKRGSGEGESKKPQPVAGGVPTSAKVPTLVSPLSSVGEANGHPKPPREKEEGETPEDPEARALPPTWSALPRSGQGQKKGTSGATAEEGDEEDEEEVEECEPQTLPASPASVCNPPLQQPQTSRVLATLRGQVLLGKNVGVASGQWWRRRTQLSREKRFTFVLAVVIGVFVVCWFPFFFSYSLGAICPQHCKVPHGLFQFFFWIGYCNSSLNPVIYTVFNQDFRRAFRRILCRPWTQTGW
# T2 sequence (P22909 whole entry): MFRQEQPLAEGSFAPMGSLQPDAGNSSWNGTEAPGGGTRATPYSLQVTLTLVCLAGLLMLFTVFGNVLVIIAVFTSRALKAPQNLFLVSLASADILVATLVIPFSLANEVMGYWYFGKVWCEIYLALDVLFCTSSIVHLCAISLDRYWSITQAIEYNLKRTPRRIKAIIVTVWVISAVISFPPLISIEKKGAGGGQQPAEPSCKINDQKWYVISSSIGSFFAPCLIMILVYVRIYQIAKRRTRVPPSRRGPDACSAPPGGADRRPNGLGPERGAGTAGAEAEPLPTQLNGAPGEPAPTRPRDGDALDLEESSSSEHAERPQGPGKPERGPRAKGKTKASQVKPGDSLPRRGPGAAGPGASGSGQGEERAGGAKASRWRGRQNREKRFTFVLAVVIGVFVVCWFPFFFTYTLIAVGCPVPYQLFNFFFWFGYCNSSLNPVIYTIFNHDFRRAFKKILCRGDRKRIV
# Nischarin = Nischarin (Rattus norvegicus, UniProt Q4G017); test: Displacement of [3H]clonidine from imidazoline I1 receptor in Sprague-Dawley rat kidney membrane after 45 mins by liquid scintillation counting; format: cell membranes
# Outline: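 Specific binding defined by 10 µM rilmenidine. 11 test concentrations, 50 mM Tris-HCl pH 7.4, room temperature 45 min. Filtration through PEI-soaked glass-fibre filters, scintillation counting, IC50 by curve fitting.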
# Rattus norvegicus [3] = species: Rattus norvegicus; test: Selectivity ratio of IC50 for imidazoline I1 receptor in Sprague-Dawley rat kidney membrane to Ki for alpha2 adrenergic receptor in Sprague-Dawley rat brain membrane; format: cell membranes
# [4] = biological target: T3, Alpha-2A adrenergic receptor (Homo sapiens, UniProt P08913); test: Agonist activity at human recombinant alpha2A adrenergic receptor expressed in CHO cells assessed as induction of [35S]GTPgammaS binding after 60 mins by scintillation counting; format: functional, cell-based
# T3 sequence (P08913 whole entry): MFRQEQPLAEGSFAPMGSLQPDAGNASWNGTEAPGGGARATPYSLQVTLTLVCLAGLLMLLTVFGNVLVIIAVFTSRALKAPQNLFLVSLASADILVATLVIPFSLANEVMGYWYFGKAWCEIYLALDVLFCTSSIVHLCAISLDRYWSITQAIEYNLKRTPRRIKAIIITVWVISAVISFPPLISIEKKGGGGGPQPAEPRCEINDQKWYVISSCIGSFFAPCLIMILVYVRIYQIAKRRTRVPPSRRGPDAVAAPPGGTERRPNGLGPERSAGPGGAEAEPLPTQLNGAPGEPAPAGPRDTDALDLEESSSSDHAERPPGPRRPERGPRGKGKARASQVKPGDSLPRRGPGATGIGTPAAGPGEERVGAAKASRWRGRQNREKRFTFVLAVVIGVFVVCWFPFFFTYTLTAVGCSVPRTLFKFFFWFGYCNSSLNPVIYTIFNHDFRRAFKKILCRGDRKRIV
# Outline: (§2)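 Membranes from CHO-K1 cells expressing human α2A-adrenoceptor, in Tris buffer pH 7.4 with 10 µM GDP, 5 mM MgCl2 and 150 mM NaCl; 5 µg protein preincubated with agonist 30 min at 37 °C, then 0.1 nM [35S]GTPγS for 60 min at 37 °C. Filtration and scintillation counting, duplicates, at least three repeats.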
# [5] = biological target: T4, Alpha-2A adrenergic receptor (Homo sapiens) (UniProt P08913); test: Agonist activity at human recombinant alpha2A adrenergic receptor expressed in CHO cells assessed as induction of [35S]GTPgammaS binding after 60 mins by scintillation counting relative to noradrenaline; format: functional, cell-based
# T4 sequence (whole entry): T3 sequence (P08913 whole entry)
# Outline: as §2, with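 “repeats. Curve fit gave EC50 and intrinsic activity as % of noradrenaline.” for “repeats.”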
# Rattus norvegicus [6] = test: Cardioprotectant activity in Wistar rat assessed as change in mean arterial pressure at 0.01 mg/kg, iv; format: functional, Artery
# Rattus norvegicus [7] = test: Cardioprotectant activity in Wistar rat assessed as change in mean arterial pressure at 0.1 mg/kg, iv; format: functional, Artery
# Rattus norvegicus [8] = test: Cardioprotectant activity in Wistar rat assessed as change in mean arterial pressure at 1 mg/kg, iv; format: functional, Artery
# Rattus norvegicus [9] = test: Cardioprotectant activity in Wistar rat assessed as change in heart rate at 0.01 mg/kg, iv; format: functional
# Rattus norvegicus [10] = test: Cardioprotectant activity in Wistar rat assessed as change in heart rate at 0.1 mg/kg, iv; format: functional
# Rattus norvegicus [11] = test: Cardioprotectant activity in Wistar rat assessed as change in heart rate at 1 mg/kg, iv; format: functional
# Chain of Nischarin (Q4G017 whole entry): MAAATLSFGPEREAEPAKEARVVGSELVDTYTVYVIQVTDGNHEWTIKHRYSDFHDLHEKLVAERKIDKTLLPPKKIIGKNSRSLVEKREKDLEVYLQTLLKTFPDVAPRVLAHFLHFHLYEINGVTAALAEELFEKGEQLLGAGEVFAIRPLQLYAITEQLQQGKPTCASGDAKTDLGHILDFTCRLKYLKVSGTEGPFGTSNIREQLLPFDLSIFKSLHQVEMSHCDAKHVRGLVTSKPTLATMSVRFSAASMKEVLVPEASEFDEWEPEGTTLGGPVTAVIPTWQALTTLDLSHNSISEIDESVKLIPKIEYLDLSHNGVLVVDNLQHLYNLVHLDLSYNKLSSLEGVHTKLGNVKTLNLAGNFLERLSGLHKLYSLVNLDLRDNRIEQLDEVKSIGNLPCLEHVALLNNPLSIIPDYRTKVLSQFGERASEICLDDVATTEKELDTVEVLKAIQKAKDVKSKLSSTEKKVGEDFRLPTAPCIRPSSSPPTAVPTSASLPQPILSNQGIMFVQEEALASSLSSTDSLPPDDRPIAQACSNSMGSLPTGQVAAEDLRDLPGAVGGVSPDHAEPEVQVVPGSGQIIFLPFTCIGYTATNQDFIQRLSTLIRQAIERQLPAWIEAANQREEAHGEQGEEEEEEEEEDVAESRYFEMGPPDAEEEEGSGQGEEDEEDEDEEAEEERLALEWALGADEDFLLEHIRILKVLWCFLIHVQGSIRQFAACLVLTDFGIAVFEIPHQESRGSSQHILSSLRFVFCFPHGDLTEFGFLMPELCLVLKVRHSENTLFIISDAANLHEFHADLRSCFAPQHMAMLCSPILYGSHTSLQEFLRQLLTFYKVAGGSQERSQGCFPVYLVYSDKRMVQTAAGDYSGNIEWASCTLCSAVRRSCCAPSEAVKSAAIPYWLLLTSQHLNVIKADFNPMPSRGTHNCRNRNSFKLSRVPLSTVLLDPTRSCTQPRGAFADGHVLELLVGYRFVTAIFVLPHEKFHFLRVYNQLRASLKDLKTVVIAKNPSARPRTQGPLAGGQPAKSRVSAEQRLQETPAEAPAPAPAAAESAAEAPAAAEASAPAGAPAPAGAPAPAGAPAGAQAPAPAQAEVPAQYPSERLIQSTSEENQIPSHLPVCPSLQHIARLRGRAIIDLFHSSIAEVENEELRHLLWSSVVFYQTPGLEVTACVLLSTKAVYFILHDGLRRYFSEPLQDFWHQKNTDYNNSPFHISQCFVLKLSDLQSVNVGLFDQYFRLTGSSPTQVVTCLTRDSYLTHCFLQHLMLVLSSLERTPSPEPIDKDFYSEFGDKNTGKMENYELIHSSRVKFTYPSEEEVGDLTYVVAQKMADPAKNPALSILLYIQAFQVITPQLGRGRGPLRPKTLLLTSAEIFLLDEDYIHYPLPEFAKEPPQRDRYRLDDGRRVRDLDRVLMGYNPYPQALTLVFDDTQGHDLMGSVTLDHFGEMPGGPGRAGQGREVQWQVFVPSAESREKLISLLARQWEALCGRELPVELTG
SMILES,Ki [1] [nM],Ki [2] [nM],IC50 (Nischarin) [nM],Ratio (Rattus norvegicus [3]),EC50 [4] [nM],Intrinsic activity [5] [%],Activity (Rattus norvegicus [6]) [mmHg],Activity (Rattus norvegicus [7]) [mmHg],Activity (Rattus norvegicus [8]) [mmHg],Activity (Rattus norvegicus [9]) [bpm],Activity (Rattus norvegicus [10]) [bpm],Activity (Rattus norvegicus [11]) [bpm]
Cl.Clc1ccc2[nH]nc(N=C3NCCN3)c2c1,121,10600,> 100000,> 9.4,,,,,,,,
Cl.Clc1cccc2[nH]nc(N=C3NCCN3)c12,69.3,15.9,1840,115,240,13,-10.8,-10.8,-23.6,-37,-40,-68
Cc1cccc2cnn(N=C3NCCN3)c12,,,,,37,32,,,,,,
Cl.Clc1ccc2c(N=C3NCCN3)n[nH]c2c1,386,502,2010,4,,,,,,,,
c1ccc2c(c1)cnn2N=C1NCCN1 [MARSANIDINE],,,,,160,18,,,,,,
Cc1ccc2[nH]nc(N=C3NCCN3)c2c1.Cl,29000,11400,21200,2,,,,,,,,
Cl.Clc1cccc2c(N=C3NCCN3)n[nH]c12,684,133,4010,30,73,66,-12.2,-21.7,-37.2,-35,-92,-117
Brc1cccc2[nH]nc(N=C3NCCN3)c12.Cl,984,6420,7560,1,,,,,,,,
Cc1ccc2c(N=C3NCCN3)n[nH]c2c1.Cl,508,176,16600,94.3,,,,,,,,
Cc1cccc([C@H](C)c2c[nH]cn2)c1C,,,,,,60,,,,,,
COc1ccc2[nH]nc(N=C3NCCN3)c2c1.Cl,244,1460,> 100000,> 68,,,,,,,,
Cc1cccc2[nH]nc(N=C3NCCN3)c12.Cl,46.5,22.6,32500,690,14,40,-17.1,-53.5,-22,-43,-132,-155
Cl.c1ccc2c(N=C3NCCN3)n[nH]c2c1,,39.4,3220,82,82,55,,,,,,
Clc1cccc2c1cnn2N=C1NCCN1,,,,,180,62,,,,,,
Clc1cccc2cnn(N=C3NCCN3)c12,,,,,15,48,,,,,,
COc1cccc2[nH]nc(N=C3NCCN3)c12.Cl,196,748,25600,34,,,,,,,,
